Test results as given in ChEMBL document CHEMBL1137372, “Structural investigation of the 7-chloro-3-hydroxy-1H-quinazoline-2,4-dione scaffold to obtain AMPA and kainate receptor selective antagonists. Synthesis, pharmacological, and molecular modeling studies” (J Med Chem, 2006).

Key:
Mus musculus [1] = assay: Activity against mouse motor coordination measured as number of falls from the rod in 30 sec by rotarod test at 20 mg/kg, po after 45 mins; type: functional
In short: (§1)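 Mice on a 3-cm rod rotating at 16 rpm, up to five at once. Drug dispersed in 1% sodium CMC and given po in 10 mL kg^-1 30 min before testing. Falls from the rod in 30 s were counted before treatment and at 30, 45 and 60 min after. Each value is the mean of eight mice.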

[2] = Displacement of [3H]KA from high affinity KA receptor in rat cortical membrane; type: cell membranes
In short: (§2)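 High- and low-affinity [3H]kainate binding to rat cortical membranes. Compounds were made up as a 1 mM stock in 50% DMSO and diluted in buffer. IC50s came from three or four displacement curves using four to six concentrations in triplicate, fitted with ALLFIT. Ki values are mean ± SEM of three or four determinations in triplicate.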

Mus musculus [3] = assay: Activity against mouse motor coordination measured as number of falls from the rod in 30 sec by rotarod test at 50 mg/kg, po after 45 mins; type: functional; in short: as §1
Mus musculus [4] = assay: Activity against mouse motor coordination measured as number of falls from the rod in 30 sec by rotarod test at 20 mg/kg, po after 60 mins; type: functional; in short: as §1
Mus musculus [5] = assay: Antinociceptive activity in mouse at 0.1 mg/kg, po measured as number of acetic acid-induced writhes by abdominal constriction assay; type: functional, Abdomen
Mus musculus [6] = assay: Activity against mouse motor coordination measured as number of falls from the rod in 30 sec by rotarod test at 50 mg/kg, po after 60 mins; type: functional; in short: as §1
[7] = target: Glutamate NMDA receptor (Rattus norvegicus) (UniProt P35439+Q00959+Q00960+Q00961+Q62645+Q8VHN2+Q9R1M7); assay: Displacement of [3H]glycine from Gly/NMDA receptor in rat cortical synaptic membrane at 100 uM; type: cell membranes
Mus musculus [8] = assay: Antinociceptive activity in mouse at 10 mg/kg, po measured as number of acetic acid-induced writhes by abdominal constriction assay; type: functional, Abdomen
Mus musculus [9] = assay: Antinociceptive activity in mouse at 1 mg/kg, po measured as number of acetic acid-induced writhes by abdominal constriction assay; type: functional, Abdomen
Mus musculus [10] = assay: Activity against mouse motor coordination measured as number of falls from the rod in 30 sec by rotarod test at 20 mg/kg, po after 30 mins; type: functional; in short: as §1
Mus musculus [11] = assay: Activity against mouse motor coordination measured as number of falls from the rod in 30 sec by rotarod test at 50 mg/kg, po after 30 mins; type: functional; in short: as §1
[12] = target: Glutamate receptor ionotropic, AMPA (Rattus norvegicus, UniProt P19490+P19491+P19492+P19493); assay: Displacement of [3H]AMPA from AMPA receptor in rat cortical synaptic membrane; type: cell membranes
[13] = Displacement of [3H]KA from low affinity KA receptor in rat cortical membrane; type: cell membranes; in short: as §2
Rattus norvegicus [14] = species: Rattus norvegicus; assay: Displacement of [3H]KA from high affinity KA receptor in rat cortical membrane at 100 uM; type: cell membranes
In short: (§3)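 Rat cortical membranes were used for the high-affinity and low-affinity [3H]kainate binding assays, following earlier published methods. Test compound was made as a 1 mM stock in 50% DMSO and diluted in buffer. The value is percent inhibition of specific binding at 100 µM.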

[15] = target: Glutamate receptor ionotropic, AMPA (Rattus norvegicus) (UniProt P19491+P19492+P19493+P19490); assay: Displacement of [3H]AMPA from AMPA receptor in rat cortical synaptic membrane at 100 uM; type: cell membranes
Glutamate NMDA receptor = assay: Displacement of [3H]glycine from Gly/NMDA receptor in rat cortical synaptic membrane; type: cell membranes
[16] = Antagonist activity against NMDA receptor assessed as inhibition of NMDA-induced depolarization in mouse cortex; type: functional, tissue-based
In short: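 Mouse cortical wedge preparation. Depolarization was evoked with 5 µM NMDA. The IC50 is the concentration giving 50% inhibition of the depolarization, as mean ± SEM of three separate determinations.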

[17] = target: Glutamate receptor ionotropic, AMPA (Mus musculus, UniProt P23818+P23819+Q9Z2W8+Q9Z2W9); assay: Antagonist activity against AMPA receptor assessed as inhibition of SAMPA-induced depolarization of mouse cortex
Rattus norvegicus [18] = species: Rattus norvegicus; assay: Displacement of [3H]KA from low affinity KA receptor in rat cortical membrane at 100 uM; type: cell membranes; in short: as §3
Mus musculus [19] = assay: Antinociceptive activity in mouse at 5 mg/kg, po measured as number of acetic acid-induced writhes by abdominal constriction assay; type: functional, Abdomen

Row | SMILES | IC50 [2] [µM] | inhibition [7] [%] | Ki [12] [µM] | inhibition (Rattus norvegicus [14]) [%] | inhibition [15] [%] | Ki (Glutamate NMDA receptor) [µM] | also measured
1 | O=C(O)c1ccccc1C(=O)Nc1cc2c(=O)n(O)c(=O)[nH]c2cc1Cl | 0.62 | 40 | 16.5 | – | – | – | Activity (Mus musculus [1]): 2.6; Activity (Mus musculus [3]): 3.7; Activity (Mus musculus [4]): 1.7; Activity (Mus musculus [5]): 34.7; Activity (Mus musculus [6]): 3.2; Activity (Mus musculus [8]): 24.5; Activity (Mus musculus [9]): 26.1; Activity (Mus musculus [10]): 3.3; Activity (Mus musculus [11]): 4.8; IC50 [13]: 1.6 µM
2 | O=C(O)C(CCO)On1c(=O)[nH]c2cc(Cl)ccc2c1=O (racemic) | – | 40 | – | 10 | 35 | – | –
3 | O=Cc1ccn(-c2cc3c(=O)n(O)c(=O)[nH]c3cc2Cl)c1 | 6.2 | – | 4.2 | – | – | 22.7 | –
4 | O=C1C=CCN1c1cc2c(=O)n(O)c(=O)[nH]c2cc1Cl | 10 | – | 6.2 | – | – | 42 | –
5 | O=c1[nH]c2cc(Cl)ccc2c(=O)n1O | 140 | – | – | – | – | 0.24 | –
6 | O=c1[nH]c2cc(Cl)c(-n3cccc3)cc2c(=O)n1O | 8.2 | – | 16.6 | – | – | 1 | –
7 | CN1CCc2c(-c3ccc(S(=O)(=O)N(C)C)cc3)cc3c(c2C1)NC(=O)/C3=N\OC(CCO)C(=O)O (configuration not stated) | 81 | – | 0.043 | – | – | > 30 | –
8 | O=C1OCCC1On1c(=O)[nH]c2cc(Cl)ccc2c1=O (racemic) | – | 37 | – | 11 | 26 | – | –
9 | O=c1ccn(-c2cc3c(=O)n(O)c(=O)[nH]c3cc2Cl)cc1 | 4.1 | – | 0.5 | – | – | 25 | IC50 [16]: > 80 µM; IC50 [17]: 3.5 µM
10 | N[C@@H](Cn1ccc(=O)n(Cc2ccccc2C(=O)O)c1=O)C(=O)O | 46 | 20 | 117 | – | – | – | IC50 [13]: 15 µM
11 | COC(=O)c1ccc(C(=O)Nc2cc3c(=O)n(O)c(=O)[nH]c3cc2Cl)cc1 | – | 10 | – | 28 | 43 | – | –
12 | O=C(O)c1ccn(-c2cc3c(=O)n(O)c(=O)[nH]c3cc2Cl)c1 | 13 | 44 | 1.3 | – | – | – | –
13 | CCOC(=O)COn1c(=O)[nH]c2cc(Cl)ccc2c1=O | – | 0 | – | 5 | 9 | – | –
14 | O=C(NCc1ccccc1)Nc1cc2c(=O)n(O)c(=O)[nH]c2cc1Cl | – | 27 | – | 32 | 33 | – | –
15 | O=c1[nH]c2cc(Cl)c(-n3cnnc3)cc2c(=O)n1O | 7 | 47 | – | – | – | – | IC50 [16]: 84 µM; IC50 [17]: 4.6 µM
16 | O=C(Nc1cc2c(=O)n(O)c(=O)[nH]c2cc1Cl)c1ccccc1 | 52 | 33 | 45 | – | – | – | –
17 | O=C(O)c1cccc(C(=O)Nc2cc3c(=O)n(O)c(=O)[nH]c3cc2Cl)c1 | 100 | 32 | 60 | – | – | – | inhibition (Rattus norvegicus [18]): 0%
18 | O=C(O)c1ccc(C(=O)Nc2cc3c(=O)n(O)c(=O)[nH]c3cc2Cl)cc1 | 12.9 | 40 | – | – | 29 | – | inhibition (Rattus norvegicus [18]): 0%
19 | O=C(O)COn1c(=O)[nH]c2cc(Cl)ccc2c1=O | – | – | 99 | 5 | – | 90 | –
20 | COC(=O)c1cccc(C(=O)Nc2cc3c(=O)n(O)c(=O)[nH]c3cc2Cl)c1 | – | 32 | – | 20 | 35 | – | –
21 | O=C(O)CCC(=O)Nc1cc2c(=O)n(O)c(=O)[nH]c2cc1Cl | 5.4 | 8 | 8.4 | – | – | – | –
22 | O=C1CCC(=O)N1c1cc2c(=O)n(O)c(=O)[nH]c2cc1Cl | – | – | 36 | 44 | – | 88 | –
23 | O=C(O)Cc1ccccc1Nc1c(Cl)cccc1Cl [DICLOFENAC] | – | – | – | – | – | – | Activity (Mus musculus [19]): 18.2
